Experimental findings from ChEMBL document CHEMBL1123192 (J Med Chem, 1986) are described below.

Assay [1] addresses Beta-2 adrenergic receptor (Cavia porcellus, UniProt Q8K4Z4). The experiment in a line: The compound was evaluated for the antagonistic activity against beta-2 adrenergic receptor. The assay is classed as functional. The following applies: read-out: pA2 (converted). An outline of the steps: (§1)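 Isolated tissue suited to each receptor test, held in 10-mL organ baths of Krebs-Henseleit solution at 37 °C and gassed with 95% O2/5% CO2. Antagonism was judged by how several concentrations of test agent altered a cumulative concentration-response curve to a receptor-specific agonist.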

Assay [2] relates to Rattus norvegicus. Kind of assay: Maximal change in mean arterial blood pressure (MABP) measured as % change from pretreatment value at dose of 50 mg/kg in SHR. It is filed as functional. The procedure, abridged: (§2)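 Spontaneously hypertensive rats; test agent dissolved or dispersed in 0.5% methylcellulose and given by gastric gavage at 5 mL/kg after a 1-h equilibration. Doses ranged from 1 to 100 mg/kg, with 4–8 animals per dose. MABP and HR were monitored for 4 h. Pretreatment values and maximal % change were recorded, and maximal changes were compared with vehicle by Dunnett's t test.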

The species entered for the next assay is Cavia porcellus. Kind of assay: Beta-2-adrenoceptor ISA (intrinsic sympathomimetic activity)was measured as relaxant effect against a PGF2-alpha contracted guinea pig trachea at 1x10E-5 M. It is filed as functional.
The target of assay [3] is T1, Adrenergic receptor alpha-2 (Rattus norvegicus, UniProt P22086+P19328+P22909).
T1 sequence (P22086 whole entry): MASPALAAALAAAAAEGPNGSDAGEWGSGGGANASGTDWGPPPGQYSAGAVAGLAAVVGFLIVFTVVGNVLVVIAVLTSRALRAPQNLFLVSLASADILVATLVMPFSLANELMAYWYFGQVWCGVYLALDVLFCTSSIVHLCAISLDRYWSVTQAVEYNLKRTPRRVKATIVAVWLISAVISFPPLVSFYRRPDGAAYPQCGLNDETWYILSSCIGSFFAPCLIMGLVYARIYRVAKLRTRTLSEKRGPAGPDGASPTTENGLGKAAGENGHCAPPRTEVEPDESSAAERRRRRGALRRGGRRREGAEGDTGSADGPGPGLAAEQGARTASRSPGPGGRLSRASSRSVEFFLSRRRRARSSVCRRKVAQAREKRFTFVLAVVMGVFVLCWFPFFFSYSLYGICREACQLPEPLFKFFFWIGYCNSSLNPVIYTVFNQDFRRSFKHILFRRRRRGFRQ
T1 sequence (P19328 whole entry): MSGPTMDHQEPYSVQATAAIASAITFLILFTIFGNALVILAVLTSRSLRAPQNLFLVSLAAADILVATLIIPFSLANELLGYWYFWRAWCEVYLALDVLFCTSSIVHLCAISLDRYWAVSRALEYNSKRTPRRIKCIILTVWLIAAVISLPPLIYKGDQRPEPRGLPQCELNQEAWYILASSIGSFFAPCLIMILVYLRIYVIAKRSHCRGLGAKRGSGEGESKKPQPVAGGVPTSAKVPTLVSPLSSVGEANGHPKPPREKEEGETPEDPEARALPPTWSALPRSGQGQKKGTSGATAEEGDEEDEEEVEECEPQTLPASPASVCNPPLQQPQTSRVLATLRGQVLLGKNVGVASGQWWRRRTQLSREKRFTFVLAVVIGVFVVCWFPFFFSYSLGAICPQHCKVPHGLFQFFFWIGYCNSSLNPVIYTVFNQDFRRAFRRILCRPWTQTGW
T1 sequence (P22909 whole entry): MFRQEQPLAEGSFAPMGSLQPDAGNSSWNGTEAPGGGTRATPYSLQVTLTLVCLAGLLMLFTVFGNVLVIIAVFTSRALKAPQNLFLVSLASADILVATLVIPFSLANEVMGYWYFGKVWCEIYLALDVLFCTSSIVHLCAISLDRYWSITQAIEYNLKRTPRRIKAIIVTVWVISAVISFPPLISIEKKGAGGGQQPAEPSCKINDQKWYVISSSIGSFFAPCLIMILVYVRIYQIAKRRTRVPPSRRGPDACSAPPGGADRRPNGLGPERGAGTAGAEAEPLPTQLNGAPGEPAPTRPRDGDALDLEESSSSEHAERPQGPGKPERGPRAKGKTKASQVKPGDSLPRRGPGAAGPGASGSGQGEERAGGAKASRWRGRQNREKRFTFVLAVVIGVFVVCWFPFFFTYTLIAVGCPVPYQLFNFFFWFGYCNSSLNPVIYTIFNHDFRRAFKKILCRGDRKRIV
The experiment in a line: The compound was evaluated for the antagonistic activity against alpha-2 adrenergic receptor. It is filed as functional.

Assay [4] deals with Beta-1 adrenergic receptor (Cavia porcellus) (UniProt B0FL73). The experiment in a line: Beta-1-adrenoceptor ISA (intrinsic sympathomimetic activity)using the guinea pig right atria was measured as % increase of positive chronotropic effect (basal spontaneous beating rate) at 1x10E-6 M. It is filed as functional.
Assay [5] has as its target T2, Adrenergic receptor alpha-1 (Homo sapiens, UniProt P35348+P25100+P35368).
T2 sequence (P35348 whole entry): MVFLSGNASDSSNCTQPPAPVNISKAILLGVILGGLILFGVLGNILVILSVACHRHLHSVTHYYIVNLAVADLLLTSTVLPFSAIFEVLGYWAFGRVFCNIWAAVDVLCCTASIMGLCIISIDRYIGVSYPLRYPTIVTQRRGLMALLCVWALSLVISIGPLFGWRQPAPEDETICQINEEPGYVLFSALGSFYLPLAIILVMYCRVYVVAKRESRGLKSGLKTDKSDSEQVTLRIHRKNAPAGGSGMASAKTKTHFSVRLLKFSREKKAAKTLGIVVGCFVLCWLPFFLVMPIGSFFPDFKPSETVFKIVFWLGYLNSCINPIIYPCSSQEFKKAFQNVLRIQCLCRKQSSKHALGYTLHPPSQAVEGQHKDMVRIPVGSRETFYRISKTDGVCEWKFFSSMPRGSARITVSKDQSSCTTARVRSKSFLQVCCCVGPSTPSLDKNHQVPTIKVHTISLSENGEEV
T2 sequence (P25100 whole entry): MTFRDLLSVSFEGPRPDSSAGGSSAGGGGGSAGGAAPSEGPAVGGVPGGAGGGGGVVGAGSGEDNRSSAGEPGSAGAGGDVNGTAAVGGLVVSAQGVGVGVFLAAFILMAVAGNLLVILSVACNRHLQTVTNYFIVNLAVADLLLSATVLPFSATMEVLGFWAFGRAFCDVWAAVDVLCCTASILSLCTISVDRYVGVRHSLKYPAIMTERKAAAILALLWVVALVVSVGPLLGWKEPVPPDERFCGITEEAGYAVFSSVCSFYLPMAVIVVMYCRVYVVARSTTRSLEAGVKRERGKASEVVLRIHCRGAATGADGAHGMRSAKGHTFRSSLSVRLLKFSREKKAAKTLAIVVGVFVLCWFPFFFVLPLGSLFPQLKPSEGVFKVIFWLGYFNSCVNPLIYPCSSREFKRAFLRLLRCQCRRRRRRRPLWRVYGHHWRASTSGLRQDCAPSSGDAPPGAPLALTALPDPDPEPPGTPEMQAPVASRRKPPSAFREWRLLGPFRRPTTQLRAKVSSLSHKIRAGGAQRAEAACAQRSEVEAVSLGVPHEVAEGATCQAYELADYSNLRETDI
T2 sequence (P35368 whole entry): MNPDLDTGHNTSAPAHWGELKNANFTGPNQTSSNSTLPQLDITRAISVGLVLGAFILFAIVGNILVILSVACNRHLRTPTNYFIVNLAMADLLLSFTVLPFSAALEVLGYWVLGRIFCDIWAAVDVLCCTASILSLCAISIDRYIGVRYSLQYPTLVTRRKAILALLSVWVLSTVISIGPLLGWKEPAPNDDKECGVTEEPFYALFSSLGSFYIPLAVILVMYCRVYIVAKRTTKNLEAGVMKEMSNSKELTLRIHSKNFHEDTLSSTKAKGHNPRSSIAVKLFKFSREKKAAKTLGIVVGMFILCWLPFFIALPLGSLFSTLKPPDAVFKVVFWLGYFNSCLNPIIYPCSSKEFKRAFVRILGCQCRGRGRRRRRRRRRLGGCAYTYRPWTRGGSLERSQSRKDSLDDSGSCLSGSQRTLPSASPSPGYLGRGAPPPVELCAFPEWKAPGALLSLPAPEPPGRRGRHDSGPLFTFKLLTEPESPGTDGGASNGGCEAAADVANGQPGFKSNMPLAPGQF
Kind of assay: The compound was evaluated for the antagonistic activity against alpha-1 adrenergic receptor. The assay is classed as functional, Oryctolagus cuniculus. The procedure, abridged:
as §1

Assay [6] concerns Rattus norvegicus. Kind of assay: Maximal change in heart rate (HR) measured as % change from pretreatment value at dose of 50 mg/kg in SHR. It is filed as functional. The procedure, abridged: as §2
The subject of assay [7] is Rattus norvegicus. Kind of assay: Maximal change in mean arterial blood pressure (MABP) measured as pretreatment value at dose of 50 mg/kg in SHR. The assay is classed as functional. The procedure, abridged: as §2
The target of assay [8] is Beta-1 adrenergic receptor (Cavia porcellus, UniProt B0FL73). Kind of assay: The compound was evaluated for the antagonistic activity against beta-1 adrenergic receptor. It is filed as functional. Particulars: read-out: pA2 (converted). An outline of the steps: as §1
Assay [9] deals with Rattus norvegicus. Kind of assay: Maximal change in heart rate (HR) measured as pretreatment value at dose of 50 mg/kg in SHR. The assay is classed as functional. An outline of the steps:
as §2

The structures appear in SMILES notation.

Sequence of Beta-1 adrenergic receptor (Cavia porcellus) (B0FL73 1-467): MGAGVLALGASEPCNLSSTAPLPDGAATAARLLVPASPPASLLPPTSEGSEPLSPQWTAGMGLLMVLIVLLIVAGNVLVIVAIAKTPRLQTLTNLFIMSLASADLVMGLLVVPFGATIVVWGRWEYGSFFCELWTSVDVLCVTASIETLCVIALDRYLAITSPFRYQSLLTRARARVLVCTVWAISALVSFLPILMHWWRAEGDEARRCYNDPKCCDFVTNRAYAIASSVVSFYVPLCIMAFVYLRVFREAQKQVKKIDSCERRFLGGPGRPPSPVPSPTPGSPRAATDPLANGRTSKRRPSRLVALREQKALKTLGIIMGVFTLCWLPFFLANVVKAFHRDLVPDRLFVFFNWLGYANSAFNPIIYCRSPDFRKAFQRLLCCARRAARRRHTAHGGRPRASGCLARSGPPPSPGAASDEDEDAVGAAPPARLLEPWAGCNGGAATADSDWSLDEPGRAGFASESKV
Sequence of Beta-1 adrenergic receptor (B0FL73 whole entry): as the sequence (B0FL73 1-467) above
Sequence of Beta-2 adrenergic receptor (Q8K4Z4 whole entry): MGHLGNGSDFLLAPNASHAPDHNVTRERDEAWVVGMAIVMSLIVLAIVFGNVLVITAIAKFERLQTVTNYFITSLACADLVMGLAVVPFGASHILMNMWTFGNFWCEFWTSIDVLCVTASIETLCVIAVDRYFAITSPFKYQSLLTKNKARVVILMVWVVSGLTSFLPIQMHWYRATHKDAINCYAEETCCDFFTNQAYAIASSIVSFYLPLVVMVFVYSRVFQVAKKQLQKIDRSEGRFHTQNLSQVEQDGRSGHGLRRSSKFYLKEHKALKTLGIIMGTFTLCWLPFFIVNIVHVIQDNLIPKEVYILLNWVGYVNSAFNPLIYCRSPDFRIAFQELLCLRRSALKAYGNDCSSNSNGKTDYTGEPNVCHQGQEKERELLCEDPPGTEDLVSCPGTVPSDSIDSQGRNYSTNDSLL

The term pA2 denotes the negative logarithm of the molar antagonist concentration that doubles the agonist concentration needed for the same response. The low end stands for lower antagonist potency, the high end for higher antagonist potency. On to `CC(CCc1ccccc1)NCC(O)c1cc(C(N)=O)c2c(ccn2C)c1` (stereo not given), for which the Kb in [1] was more than 10 µM; in [8], more than 1 µM. Also, the Change is -13% in the assay with Rattus norvegicus [2], 34.6% in the assay filed under Cavia porcellus, 2.7% in [4] and -15% in the assay on Rattus norvegicus [6]. In addition, the pA2 is less than 5 in assay [3] and 6.2 in [5]. Further, in the assay on Rattus norvegicus [7], the MABP was 166 mmHg. Besides, the HR in the assay on Rattus norvegicus [9] was determined as 411 beats min-1.
